Data set [1] in a line: Drug uptake in mouse J774A1 cells assessed as compound retention at 10 uM after 3 hrs by LC-MS/MS method. In kind it is ADME, cell-based. The note with it: j774.a1, 3 h. The method in brief: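 J774A.1 cells were loaded with 10 µM compound for 3 h in DMEM/25 mM Hepes, then incubated 3 h in fresh medium. Cells were washed, lysed in 0.5% Triton X-100 and analysed by LC–MS/MS. Retention is the percentage of the initially accumulated amount remaining. Triplicates, mean ± SD from one representative experiment.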

Data set [2] is described as follows: Drug uptake in mouse J774A1 cells at 10 uM after 3 hrs by LC-MS/MS method. The format is ADME, cell-based. Conditions: j774.a1, 3 h. The procedure, abridged: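 Uptake in J774A.1 macrophages seeded two days before at 2 × 10^5 cells/well. Cells were exposed to 10 µM compound for 3 h in DMEM/25 mM Hepes without supplements, washed with ice-cold PBS and lysed in 0.5% Triton X-100. Lysate was measured by LC–MS/MS, using a cell volume of 1.68 µL per 10^6 cells. Result is the I/E ratio, with E taken as 10 µM.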

Data set [3] deals with T1, Glucocorticoid receptor (Homo sapiens, UniProt P04150).
T1 sequence (P04150 whole entry): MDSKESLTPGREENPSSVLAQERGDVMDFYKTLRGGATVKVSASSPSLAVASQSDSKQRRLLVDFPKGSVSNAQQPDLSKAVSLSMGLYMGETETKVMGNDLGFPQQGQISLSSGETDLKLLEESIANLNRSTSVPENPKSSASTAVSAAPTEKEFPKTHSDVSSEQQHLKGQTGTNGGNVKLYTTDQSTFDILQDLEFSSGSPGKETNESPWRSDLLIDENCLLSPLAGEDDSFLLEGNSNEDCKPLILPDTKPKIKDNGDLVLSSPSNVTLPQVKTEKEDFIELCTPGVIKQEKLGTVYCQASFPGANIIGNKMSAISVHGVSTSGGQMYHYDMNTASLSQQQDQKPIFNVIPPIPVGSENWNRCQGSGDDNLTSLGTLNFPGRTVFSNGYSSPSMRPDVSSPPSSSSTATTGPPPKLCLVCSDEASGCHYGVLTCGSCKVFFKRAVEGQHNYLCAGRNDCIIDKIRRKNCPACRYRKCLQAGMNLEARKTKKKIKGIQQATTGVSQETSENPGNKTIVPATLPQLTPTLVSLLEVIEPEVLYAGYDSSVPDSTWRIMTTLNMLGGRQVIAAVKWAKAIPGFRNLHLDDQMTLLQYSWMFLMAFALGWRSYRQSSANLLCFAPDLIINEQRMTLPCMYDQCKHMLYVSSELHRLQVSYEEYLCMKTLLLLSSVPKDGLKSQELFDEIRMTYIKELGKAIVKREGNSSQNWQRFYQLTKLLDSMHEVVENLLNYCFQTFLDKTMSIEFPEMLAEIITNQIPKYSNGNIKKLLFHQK
As to the kind of experiment: Binding affinity to glucocorticoid receptor (unknown origin) by fluorescence polarization competitive binding assay. In general terms: In fluorescence polarisation assays a small probe gives low polarisation when free and higher when bound to something large.

Data set [4] concerns the target T1, Glucocorticoid receptor. The data set can be described thus: Displacement of [3H]-dexamethasone human glucocorticoid receptor alpha expressed in 293 MSR cells after 60 mins by scintillation counting. In kind it is cell-based.
In data set [5] the test system is Rattus norvegicus. As to the kind of experiment: Antiinflammatory activity against ovalbumin-induced airway allergic Brown-Norway rat model assessed as decrease of neutrophils in bronchoalveolar lavage fluid at 11 mg/kg administered intranasally as dry powder measured on day 29 after ovalbumin challenge. In kind it is functional, organism-based. More on the design: dose 11 mg/kg.

Data set [6] relates to Rattus norvegicus. The data set can be described thus: Antiinflammatory activity against ovalbumin-induced airway allergic Brown-Norway rat model assessed as decrease of macrophages in bronchoalveolar lavage fluid at 11 mg/kg administered intranasally as dry powder measured on day 29 after ovalbumin challenge. On the set-up: dose 11 mg/kg. In kind it is functional, organism-based. The note with it: Lung.

In data set [7] the test system is Rattus norvegicus. The data set can be described thus: Antiinflammatory activity against ovalbumin-induced airway allergic Brown-Norway rat model assessed as decrease of eosinophils in bronchoalveolar lavage fluid at 11 mg/kg administered intranasally as dry powder measured on day 29 after ovalbumin challenge (reference value: 53.1%). On the set-up: scale not given: the % may be the effect or the level left. In kind it is functional, Lung.

Activity calls are given as the source filed them. The rule behind the calls is not given here.

As for `C[C@@H]1C[C@H]2[C@@H]3CCC4=CC(=O)C=C[C@]4(C)[C@@]3(F)[C@@H](O)C[C@]2(C)[C@@]1(O)C(=O)CO` [DEXAMETHASONE], the Drug uptake entry in data set [1] and in data set [2] was “Not Active” in each case.
Regarding `CC[C@H]1OC(=O)[C@H](C)[C@@H](O)[C@H](C)[C@@H](O[C@@H]2O[C@H](C)C[C@H](N(C)C)[C@H]2O)[C@](C)(O)C[C@@H](C)CN(CCCNC(=O)[C@@]2(O)[C@H](C)C[C@H]3[C@@H]4C[C@H](F)C5=CC(=O)C=C[C@]5(C)[C@@]4(F)[C@@H](O)C[C@@]32C)[C@H](C)[C@@H](O)[C@]1(C)O`, the EC50 worked out at 0.69 µM at Glucocorticoid receptor [3] and 3.36 µM at Glucocorticoid receptor [4].
Taken in the same sequence, the figures for `CC[C@H]1OC(=O)[C@H](C)[C@@H](O[C@H]2C[C@@](C)(OC)[C@@H](O)[C@H](C)O2)[C@H](C)[C@@H](O[C@@H]2O[C@H](C)C[C@H](N(C)C)[C@H]2O)[C@](C)(O)C[C@@H](C)CN(CCCNC(=O)[C@@]2(O)[C@H](C)C[C@H]3[C@@H]4C[C@H](F)C5=CC(=O)C=C[C@]5(C)[C@@]4(F)[C@@H](O)C[C@@]32C)[C@H](C)[C@@H](O)[C@]1(C)O` were 0.91 µM and > 25 µM.
Take `CC[C@H]1OC(=O)[C@H](C)[C@@H](O)[C@H](C)[C@@H](O[C@@H]2O[C@H](C)C[C@H](N(C)C)[C@H]2O)[C@](C)(O)C[C@@H](C)CN(CCCNC(=O)[C@@]2(O)[C@H](C)C[C@H]3[C@@H]4C[C@H](F)C5=CC(=O)C=C[C@]5(C)[C@H]4[C@@H](O)C[C@@]32C)[C@H](C)[C@@H](O)[C@]1(C)O`: the half-maximal effective concentration (EC50) at Glucocorticoid receptor [3] was 0.55 µM; at Glucocorticoid receptor [4], 5.91 µM.
For `CC[C@H]1OC(=O)[C@H](C)[C@@H](O)[C@H](C)[C@@H](O[C@@H]2O[C@H](C)C[C@H](N(C)C)[C@H]2O)[C@](C)(O)C[C@@H](C)CN(CCCNC(=O)[C@H]2[C@H](C)C[C@H]3[C@@H]4CCC5=CC(=O)C=C[C@]5(C)[C@@]4(F)[C@@H](O)C[C@@]32C)[C@H](C)[C@@H](O)[C@]1(C)O` the same measures were 2.81 µM and > 25 µM.
Taken in the same sequence, the figures for `CC[C@H]1OC(=O)[C@H](C)[C@@H](O[C@H]2C[C@@](C)(OC)[C@@H](O)[C@H](C)O2)[C@H](C)[C@@H](O[C@@H]2O[C@H](C)C[C@H](N(C)C)[C@H]2O)[C@](C)(O)C[C@@H](C)CN(CCCNC(=O)[C@@]2(O)CC[C@H]3[C@@H]4CCC5=CC(=O)CC[C@]5(C)[C@H]4[C@@H](O)C[C@@]32C)[C@H](C)[C@@H](O)[C@]1(C)O` were > 10 µM and > 25 µM.
Turning to `C[C@@H]1C[C@H]2[C@@H]3CCC4=CC(=O)C=C[C@]4(C)[C@@]3(F)[C@@H](O)C[C@]2(C)[C@H]1C(=O)CO` [DESOXIMETASONE], the Drug uptake result in data set [1] and in data set [2] was “Not Active” in each case.
With `CC[C@H]1OC(=O)[C@H](C)[C@@H](O[C@H]2C[C@@](C)(OC)[C@@H](O)[C@H](C)O2)[C@H](C)[C@@H](O[C@@H]2O[C@H](C)C[C@H](N(C)C)[C@H]2O)[C@](C)(O)C[C@@H](C)CN(CCCNC(=O)[C@H]2[C@H](C)C[C@H]3[C@@H]4C[C@H](F)C5=CC(=O)C=C[C@]5(C)[C@@]4(F)[C@@H](O)C[C@@]32C)[C@H](C)[C@@H](O)[C@]1(C)O`, the values for the EC50 at Glucocorticoid receptor [3] and on Glucocorticoid receptor [4] were 0.09 µM and 0.53 µM, respectively.
Taken in the same sequence, the figures for `CC[C@H]1OC(=O)[C@H](C)[C@@H](O[C@H]2C[C@@](C)(OC)[C@@H](O)[C@H](C)O2)[C@H](C)[C@@H](O[C@@H]2O[C@H](C)C[C@H](N(C)C)[C@H]2O)[C@](C)(O)C[C@@H](C)CN(CCCNC(=O)[C@H]2CC[C@H]3[C@@H]4CCC5=CC(=O)CC[C@]5(C)[C@H]4[C@@H](O)C[C@]23C)[C@H](C)[C@@H](O)[C@]1(C)O` were > 10 µM and > 25 µM.
For the compound `CC[C@H]1OC(=O)[C@H](C)[C@@H](O[C@H]2C[C@@](C)(OC)[C@@H](O)[C@H](C)O2)[C@H](C)[C@@H](O[C@@H]2O[C@H](C)C[C@H](N(C)C)[C@H]2O)[C@](C)(O)C[C@@H](C)CN(CCCNC(=O)[C@@]2(O)[C@H](C)C[C@H]3[C@@H]4C[C@H](F)C5=CC(=O)C=C[C@]5(C)[C@H]4[C@@H](O)C[C@@]32C)[C@H](C)[C@@H](O)[C@]1(C)O`, the EC50 on Glucocorticoid receptor [3] was 1.44 µM; at Glucocorticoid receptor [4], > 25 µM.
As for `CC[C@H]1OC(=O)[C@H](C)[C@@H](O[C@H]2C[C@@](C)(OC)[C@@H](O)[C@H](C)O2)[C@H](C)[C@@H](O[C@@H]2O[C@H](C)C[C@H](N(C)C)[C@H]2O)[C@](C)(O)C[C@@H](C)CN(CCCNC(=O)[C@@]2(O)C(C)C[C@H]3[C@@H]4CCC5=CC(=O)C=C[C@]5(C)[C@@]4(Cl)[C@@H](O)C[C@@]32C)[C@H](C)[C@@H](O)[C@]1(C)O` (single isomer, unassigned), the 50% effective concentration (EC50) was > 10 µM at Glucocorticoid receptor [3] and > 25 µM on Glucocorticoid receptor [4].
For `CC[C@H]1OC(=O)[C@H](C)[C@@H](O)[C@H](C)[C@@H](O[C@@H]2O[C@H](C)C[C@H](N(C)C)[C@H]2O)[C@](C)(O)C[C@@H](C)CN(CCCNC(=O)[C@@]2(O)[C@H](C)C[C@H]3[C@@H]4CCC5=CC(=O)CC[C@]5(C)[C@H]4[C@@H](O)C[C@@]32C)[C@H](C)[C@@H](O)[C@]1(C)O` the same measures were 6.2 µM and > 25 µM.
As for `CCC(=O)OCC(=O)[C@@]1(OC(=O)CC)[C@@H](C)C[C@H]2[C@@H]3CCC4=CC(=O)C=C[C@]4(C)[C@@]3(Cl)[C@@H](O)C[C@@]21C` [BECLOMETHASONE DIPROPIONATE], the outcome in the data set on Rattus norvegicus [5] and with Rattus norvegicus [6] was inactive. Moreover, the Activity with Rattus norvegicus [7] is recorded as 43%.
Take `CC[C@H]1OC(=O)[C@H](C)[C@@H](O[C@H]2C[C@@](C)(OC)[C@@H](O)[C@H](C)O2)[C@H](C)[C@@H](O[C@@H]2O[C@H](C)C[C@H](N(C)C)[C@H]2O)[C@](C)(O)C[C@@H](C)CN(CCCNC(=O)[C@@]2(O)[C@H](C)C[C@H]3[C@@H]4CCC5=CC(=O)C=C[C@]5(C)[C@@]4(F)[C@@H](O)C[C@@]32C)[C@H](C)[C@@H](O)[C@]1(C)O`: the values for the EC50 at Glucocorticoid receptor [3] and at Glucocorticoid receptor [4] were 2.09 µM and 23 µM, respectively.
For `CC[C@H]1OC(=O)[C@H](C)[C@@H](O[C@H]2C[C@@](C)(OC)[C@@H](O)[C@H](C)O2)[C@H](C)[C@@H](O[C@@H]2O[C@H](C)C[C@H](N(C)C)[C@H]2O)[C@](C)(O)C[C@@H](C)CN(CCCNC(=O)[C@@]2(O)CC[C@H]3[C@@H]4CCC5=CC(=O)C=C[C@]5(C)[C@H]4[C@@H](O)C[C@@]32C)[C@H](C)[C@@H](O)[C@]1(C)O` the same measures were > 10 µM and > 25 µM.
Take `CC[C@H]1OC(=O)[C@H](C)[C@@H](O[C@H]2C[C@@](C)(OC)[C@@H](O)[C@H](C)O2)[C@H](C)[C@@H](O[C@@H]2O[C@H](C)C[C@H](N(C)C)[C@H]2O)[C@](C)(O)C[C@@H](C)CN(CCCNC(=O)[C@@]2(O)[C@H](C)C[C@H]3[C@@H]4C[C@H](F)C5=CC(=O)C=C[C@]5(C)[C@@]4(Cl)[C@@H](O)C[C@@]32C)[C@H](C)[C@@H](O)[C@]1(C)O`: the EC50 on Glucocorticoid receptor [3] stood at 1.5 µM; at Glucocorticoid receptor [4], 3.81 µM.
Regarding `CC[C@H]1OC(=O)[C@H](C)[C@@H](O)[C@H](C)[C@@H](O[C@@H]2O[C@H](C)C[C@H](N(C)C)[C@H]2O)[C@](C)(O)C[C@@H](C)CN(CCCNC(=O)[C@@]2(O)[C@H](C)C[C@H]3[C@@H]4C[C@H](F)C5=CC(=O)C=C[C@]5(C)[C@@]4(Cl)[C@@H](O)C[C@@]32C)[C@H](C)[C@@H](O)[C@]1(C)O`, the results for the EC50 on Glucocorticoid receptor [3] and at Glucocorticoid receptor [4] were 0.35 µM and 1.68 µM, respectively.

In general, EC50 refers to the concentration giving half of the maximal effect.

The values are drawn from ChEMBL document CHEMBL2311478, “Macrolactonolides: a novel class of anti-inflammatory compounds” (Bioorg Med Chem, 2013).
